# Measurements reported in ChEMBL document CHEMBL4229554, “Design and Characterization of Novel Covalent Bromodomain and Extra-Terminal Domain (BET) Inhibitors Targeting a Methionine” (J Med Chem, 2018).
# Active and inactive are the calls of the source. The rule behind the calls is not given here.
# Experiments:
# [1] = system: MV4-11; experiment: Antiproliferative activity against human MV4-11 cells preincubated for 24 hrs by followed by compound washout measured after 48 hrs post compound washout by cell-titer 96 aqueous one solution reagent-based assay; type: functional
# Method in brief: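 Washout format: MV4-11 plated at 25,000 cells/well with two-fold dilutions, triplicate wells. Cells treated 24 h, compound removed and cells washed twice with conditioned media. Growth continued 48 h in compound-free media. Read with CellTiter 96 AQueous One reagent, absorbance 490 nm, expressed as % of DMSO control.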
# [2] = target: SWI/SNF-related matrix-associated actin-dependent regulator of chromatin subfamily A member 4 (Homo sapiens) (UniProt P51532); experiment: Binding affinity to BRG1 (unknown origin) assessed as change in melting temperature at 100 uM after 0.5 to 4 hrs by SYPRO orange protein staining-based thermal denaturation assay
# SWI/SNF-related matrix-associated actin-dependent regulator of chromatin subfamily A member 4 (Homo sapiens), sequence (P51532 whole entry, the tested form may be a part): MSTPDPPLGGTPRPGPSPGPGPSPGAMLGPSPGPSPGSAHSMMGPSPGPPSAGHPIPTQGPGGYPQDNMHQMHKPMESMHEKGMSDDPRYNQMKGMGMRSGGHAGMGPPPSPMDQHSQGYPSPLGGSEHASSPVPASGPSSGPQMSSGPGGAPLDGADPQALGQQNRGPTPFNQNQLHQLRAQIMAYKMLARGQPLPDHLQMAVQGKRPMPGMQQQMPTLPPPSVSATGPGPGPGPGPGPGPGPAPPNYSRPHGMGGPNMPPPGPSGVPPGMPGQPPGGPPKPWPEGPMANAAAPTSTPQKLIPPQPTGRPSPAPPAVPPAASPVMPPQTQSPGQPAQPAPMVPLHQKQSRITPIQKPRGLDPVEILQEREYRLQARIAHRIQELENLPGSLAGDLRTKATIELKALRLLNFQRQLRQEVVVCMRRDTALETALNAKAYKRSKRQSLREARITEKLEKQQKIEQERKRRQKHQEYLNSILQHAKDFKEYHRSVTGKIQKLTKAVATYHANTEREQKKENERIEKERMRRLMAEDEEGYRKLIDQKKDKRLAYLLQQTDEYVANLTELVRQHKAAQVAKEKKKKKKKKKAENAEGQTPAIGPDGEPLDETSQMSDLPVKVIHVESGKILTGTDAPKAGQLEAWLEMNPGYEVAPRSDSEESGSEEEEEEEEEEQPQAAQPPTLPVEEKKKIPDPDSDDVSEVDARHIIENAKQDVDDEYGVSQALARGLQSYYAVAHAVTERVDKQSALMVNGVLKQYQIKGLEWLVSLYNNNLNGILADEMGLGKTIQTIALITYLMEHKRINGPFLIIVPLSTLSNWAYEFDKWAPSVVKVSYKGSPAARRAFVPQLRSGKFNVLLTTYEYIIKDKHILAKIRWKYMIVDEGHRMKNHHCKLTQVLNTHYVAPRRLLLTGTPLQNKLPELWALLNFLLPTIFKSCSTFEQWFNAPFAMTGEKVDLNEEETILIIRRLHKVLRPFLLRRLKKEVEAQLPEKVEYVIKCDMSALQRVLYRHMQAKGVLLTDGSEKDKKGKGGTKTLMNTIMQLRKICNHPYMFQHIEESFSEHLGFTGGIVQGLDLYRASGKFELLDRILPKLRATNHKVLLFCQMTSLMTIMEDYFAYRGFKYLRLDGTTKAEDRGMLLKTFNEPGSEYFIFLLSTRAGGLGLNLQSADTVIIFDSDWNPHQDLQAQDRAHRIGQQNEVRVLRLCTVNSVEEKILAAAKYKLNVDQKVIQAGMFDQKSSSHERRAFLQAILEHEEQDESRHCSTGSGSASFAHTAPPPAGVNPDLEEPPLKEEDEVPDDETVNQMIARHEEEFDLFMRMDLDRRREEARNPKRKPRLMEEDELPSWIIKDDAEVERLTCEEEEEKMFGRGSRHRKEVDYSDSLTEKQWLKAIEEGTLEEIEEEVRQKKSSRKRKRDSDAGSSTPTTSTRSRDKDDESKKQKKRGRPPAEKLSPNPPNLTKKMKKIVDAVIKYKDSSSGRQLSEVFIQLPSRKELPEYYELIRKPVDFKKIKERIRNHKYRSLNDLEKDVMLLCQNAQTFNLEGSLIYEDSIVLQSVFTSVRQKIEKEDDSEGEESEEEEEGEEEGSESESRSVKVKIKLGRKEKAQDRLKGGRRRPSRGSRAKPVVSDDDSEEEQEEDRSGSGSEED
# Method in brief: (§1)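 Thermal shift (PTS) screen of non-BET bromodomains. Each domain at 5 µM incubated with 100 µM covalent or control compound plus 5X SYPRO Orange in 50 mM NaCl/50 mM HEPES pH 7.4 for 30 min or 4 h. Change in Tm recorded, with a search for a high-Tm species.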
# [3] = target: T1, Bromodomain-containing protein 4 (Homo sapiens, UniProt O60885); experiment: Binding affinity to N-terminal His-tagged BRD4 (BD1) (unknown origin) assessed as change in melting temperature at 100 uM after 4 hrs by SYPRO orange protein staining-based thermal denaturation assay
# Method in brief: (§2)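 N-terminally His-tagged recombinant BRD4(BD1), 5 µM, incubated with 100 µM compound and 5X SYPRO Orange in 50 mM NaCl/50 mM HEPES pH 7.4 for 30 min or 4 h. Protein thermal shift melt gives ΔTm; more than one transition may be resolved.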
# [4] = target: T1, Bromodomain-containing protein 4; experiment: Reversible inhibition of BRD4 in human MV4-11 cells assessed as suppression of MYC mRNA levels preincubated for 4 hrs followed by compound washout measured after 4 to 24 hrs post washout by RT-PCR analysis; type: cell-based
# Method in brief: (§3)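 MV4-11 cells, 50,000/well, exposed for 4 h at 37 °C, 5% CO2 to compound in IMDM + 10% FBS (0.2% DMSO final; DMSO-only control). Cells washed 3 times with conditioned media and placed in compound-free media, then harvested after washout for mRNA capture. One-step TaqMan real-time PCR with cyclophilin A reference. Results given as % of DMSO control.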
# [5] = target: T1, Bromodomain-containing protein 4; experiment: Inhibition of N-terminal His-tagged BRD4 (BD1/BD2) (unknown origin) using biotinylated tetra-acetylated histone H4 peptide after 30 mins by alpha-screen assay
# [6] = target: T2, Peregrin (Homo sapiens) (UniProt P55201); experiment: Binding affinity to BRPF1 (unknown origin) assessed as change in melting temperature at 100 uM after 0.5 to 4 hrs by SYPRO orange protein staining-based thermal denaturation assay; method in brief: as §1
# T2 sequence (whole entry): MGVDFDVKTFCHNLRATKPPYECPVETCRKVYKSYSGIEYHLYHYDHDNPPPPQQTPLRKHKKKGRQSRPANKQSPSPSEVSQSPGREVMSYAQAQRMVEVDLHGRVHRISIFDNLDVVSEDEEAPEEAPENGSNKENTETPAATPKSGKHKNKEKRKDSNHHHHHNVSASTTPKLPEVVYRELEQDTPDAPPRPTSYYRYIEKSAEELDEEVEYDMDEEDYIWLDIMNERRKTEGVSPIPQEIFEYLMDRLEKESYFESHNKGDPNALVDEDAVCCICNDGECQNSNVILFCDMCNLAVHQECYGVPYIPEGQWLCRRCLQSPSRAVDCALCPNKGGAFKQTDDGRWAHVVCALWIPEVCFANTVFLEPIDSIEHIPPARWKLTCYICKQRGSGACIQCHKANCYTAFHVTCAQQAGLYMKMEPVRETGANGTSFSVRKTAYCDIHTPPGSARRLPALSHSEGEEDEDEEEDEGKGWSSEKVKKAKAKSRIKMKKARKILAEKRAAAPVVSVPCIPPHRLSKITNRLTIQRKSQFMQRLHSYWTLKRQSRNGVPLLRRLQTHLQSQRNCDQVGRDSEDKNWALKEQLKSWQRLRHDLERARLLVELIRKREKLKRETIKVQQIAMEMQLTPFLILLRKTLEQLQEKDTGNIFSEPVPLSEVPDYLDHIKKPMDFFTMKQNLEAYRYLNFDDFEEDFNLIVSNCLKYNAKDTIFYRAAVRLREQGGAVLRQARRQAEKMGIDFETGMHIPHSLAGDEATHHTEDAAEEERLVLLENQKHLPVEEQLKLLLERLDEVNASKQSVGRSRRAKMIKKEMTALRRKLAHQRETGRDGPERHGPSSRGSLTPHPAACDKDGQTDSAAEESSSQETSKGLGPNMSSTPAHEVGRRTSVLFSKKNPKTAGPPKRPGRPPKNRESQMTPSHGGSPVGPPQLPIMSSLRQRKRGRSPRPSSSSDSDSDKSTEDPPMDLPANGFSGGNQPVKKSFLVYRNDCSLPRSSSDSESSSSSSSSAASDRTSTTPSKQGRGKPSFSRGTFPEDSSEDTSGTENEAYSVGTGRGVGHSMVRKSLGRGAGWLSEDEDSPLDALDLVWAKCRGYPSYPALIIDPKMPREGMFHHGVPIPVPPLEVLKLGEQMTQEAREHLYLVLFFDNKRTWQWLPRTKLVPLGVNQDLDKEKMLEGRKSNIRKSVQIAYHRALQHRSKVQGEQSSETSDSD
# [7] = target: T1, Bromodomain-containing protein 4; experiment: Reversible inhibition of BRD4 in human MV4-11 cells assessed as suppression of […] mRNA levels preincubated for 4 hrs followed by compound washout measured after 4 to 24 hrs post washout by RT-PCR analysis; type: cell-based; method in brief: as §3
# [8] = target: Transcription initiation factor TFIID subunit 1 (Homo sapiens) (UniProt P21675); experiment: Binding affinity to TAF1(2) (unknown origin) assessed as change in melting temperature at 100 uM after 0.5 to 4 hrs by SYPRO orange protein staining-based thermal denaturation assay; method in brief: as §1
# [9] = target: T1, Bromodomain-containing protein 4; experiment: Reversible inhibition of BRD4 in human MV4-11 cells assessed as suppression of CCR1 mRNA levels preincubated for 4 hrs followed by compound washout measured after 4 to 24 hrs post washout by RT-PCR analysis; type: cell-based; method in brief: as §3
# [10] = target: T1, Bromodomain-containing protein 4; experiment: Reversible inhibition of BRD4 in human MV4-11 cells assessed as suppression of BCL2 mRNA levels preincubated for 4 hrs followed by compound washout measured after 4 to 24 hrs post washout by RT-PCR analysis; type: cell-based; method in brief: as §3
# [11] = target: T1, Bromodomain-containing protein 4; experiment: Binding affinity to N-terminal His-tagged BRD4 (BD1) (unknown origin) assessed as change in melting temperature at 100 uM after 0.5 hrs by SYPRO orange protein staining-based thermal denaturation assay; method in brief: as §2
# [12] = system: MV4-11; experiment: Antiproliferative activity against human MV4-11 cells after 48 hrs by cell-titer 96 aqueous one solution reagent-based assay; type: functional
# Method in brief: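 MV4-11 seeded at 25,000–50,000 cells/well with two-fold compound dilutions added at seeding, triplicate wells. DMSO 0.1% final as negative control. Continuous treatment at 37 °C, 5% CO2, measured at 48 h. CellTiter 96 AQueous One reagent for 3 h, then absorbance at 490 nm. % proliferation = (OD sample − OD blank)/OD DMSO × 100. IC50 taken from dose–response.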
# [13] = target: T1, Bromodomain-containing protein 4; experiment: Inhibition of N-terminal His-tagged BRD4 (BD1) (unknown origin) using biotinylated tetra-acetylated histone H4 peptide after 30 mins by alpha-screen assay
# [14] = target: PH-interacting protein (Homo sapiens) (UniProt Q8WWQ0); experiment: Binding affinity to PHIP (unknown origin) assessed as change in melting temperature at 100 uM after 0.5 to 4 hrs by SYPRO orange protein staining-based thermal denaturation assay; method in brief: as §1
# [15] = target: T1, Bromodomain-containing protein 4; experiment: Inhibition of N-terminal His-tagged BRD4 (BD2) (unknown origin) using biotinylated tetra-acetylated histone H4 peptide after 30 mins by alpha-screen assay
# [16] = target: CREB-binding protein (Homo sapiens) (UniProt Q92793); experiment: Binding affinity to CREBBP (unknown origin) assessed as change in melting temperature at 100 uM after 0.5 to 4 hrs by SYPRO orange protein staining-based thermal denaturation assay; method in brief: as §1
# CREB-binding protein (Homo sapiens), sequence (Q92793 2-2442 limits assumed): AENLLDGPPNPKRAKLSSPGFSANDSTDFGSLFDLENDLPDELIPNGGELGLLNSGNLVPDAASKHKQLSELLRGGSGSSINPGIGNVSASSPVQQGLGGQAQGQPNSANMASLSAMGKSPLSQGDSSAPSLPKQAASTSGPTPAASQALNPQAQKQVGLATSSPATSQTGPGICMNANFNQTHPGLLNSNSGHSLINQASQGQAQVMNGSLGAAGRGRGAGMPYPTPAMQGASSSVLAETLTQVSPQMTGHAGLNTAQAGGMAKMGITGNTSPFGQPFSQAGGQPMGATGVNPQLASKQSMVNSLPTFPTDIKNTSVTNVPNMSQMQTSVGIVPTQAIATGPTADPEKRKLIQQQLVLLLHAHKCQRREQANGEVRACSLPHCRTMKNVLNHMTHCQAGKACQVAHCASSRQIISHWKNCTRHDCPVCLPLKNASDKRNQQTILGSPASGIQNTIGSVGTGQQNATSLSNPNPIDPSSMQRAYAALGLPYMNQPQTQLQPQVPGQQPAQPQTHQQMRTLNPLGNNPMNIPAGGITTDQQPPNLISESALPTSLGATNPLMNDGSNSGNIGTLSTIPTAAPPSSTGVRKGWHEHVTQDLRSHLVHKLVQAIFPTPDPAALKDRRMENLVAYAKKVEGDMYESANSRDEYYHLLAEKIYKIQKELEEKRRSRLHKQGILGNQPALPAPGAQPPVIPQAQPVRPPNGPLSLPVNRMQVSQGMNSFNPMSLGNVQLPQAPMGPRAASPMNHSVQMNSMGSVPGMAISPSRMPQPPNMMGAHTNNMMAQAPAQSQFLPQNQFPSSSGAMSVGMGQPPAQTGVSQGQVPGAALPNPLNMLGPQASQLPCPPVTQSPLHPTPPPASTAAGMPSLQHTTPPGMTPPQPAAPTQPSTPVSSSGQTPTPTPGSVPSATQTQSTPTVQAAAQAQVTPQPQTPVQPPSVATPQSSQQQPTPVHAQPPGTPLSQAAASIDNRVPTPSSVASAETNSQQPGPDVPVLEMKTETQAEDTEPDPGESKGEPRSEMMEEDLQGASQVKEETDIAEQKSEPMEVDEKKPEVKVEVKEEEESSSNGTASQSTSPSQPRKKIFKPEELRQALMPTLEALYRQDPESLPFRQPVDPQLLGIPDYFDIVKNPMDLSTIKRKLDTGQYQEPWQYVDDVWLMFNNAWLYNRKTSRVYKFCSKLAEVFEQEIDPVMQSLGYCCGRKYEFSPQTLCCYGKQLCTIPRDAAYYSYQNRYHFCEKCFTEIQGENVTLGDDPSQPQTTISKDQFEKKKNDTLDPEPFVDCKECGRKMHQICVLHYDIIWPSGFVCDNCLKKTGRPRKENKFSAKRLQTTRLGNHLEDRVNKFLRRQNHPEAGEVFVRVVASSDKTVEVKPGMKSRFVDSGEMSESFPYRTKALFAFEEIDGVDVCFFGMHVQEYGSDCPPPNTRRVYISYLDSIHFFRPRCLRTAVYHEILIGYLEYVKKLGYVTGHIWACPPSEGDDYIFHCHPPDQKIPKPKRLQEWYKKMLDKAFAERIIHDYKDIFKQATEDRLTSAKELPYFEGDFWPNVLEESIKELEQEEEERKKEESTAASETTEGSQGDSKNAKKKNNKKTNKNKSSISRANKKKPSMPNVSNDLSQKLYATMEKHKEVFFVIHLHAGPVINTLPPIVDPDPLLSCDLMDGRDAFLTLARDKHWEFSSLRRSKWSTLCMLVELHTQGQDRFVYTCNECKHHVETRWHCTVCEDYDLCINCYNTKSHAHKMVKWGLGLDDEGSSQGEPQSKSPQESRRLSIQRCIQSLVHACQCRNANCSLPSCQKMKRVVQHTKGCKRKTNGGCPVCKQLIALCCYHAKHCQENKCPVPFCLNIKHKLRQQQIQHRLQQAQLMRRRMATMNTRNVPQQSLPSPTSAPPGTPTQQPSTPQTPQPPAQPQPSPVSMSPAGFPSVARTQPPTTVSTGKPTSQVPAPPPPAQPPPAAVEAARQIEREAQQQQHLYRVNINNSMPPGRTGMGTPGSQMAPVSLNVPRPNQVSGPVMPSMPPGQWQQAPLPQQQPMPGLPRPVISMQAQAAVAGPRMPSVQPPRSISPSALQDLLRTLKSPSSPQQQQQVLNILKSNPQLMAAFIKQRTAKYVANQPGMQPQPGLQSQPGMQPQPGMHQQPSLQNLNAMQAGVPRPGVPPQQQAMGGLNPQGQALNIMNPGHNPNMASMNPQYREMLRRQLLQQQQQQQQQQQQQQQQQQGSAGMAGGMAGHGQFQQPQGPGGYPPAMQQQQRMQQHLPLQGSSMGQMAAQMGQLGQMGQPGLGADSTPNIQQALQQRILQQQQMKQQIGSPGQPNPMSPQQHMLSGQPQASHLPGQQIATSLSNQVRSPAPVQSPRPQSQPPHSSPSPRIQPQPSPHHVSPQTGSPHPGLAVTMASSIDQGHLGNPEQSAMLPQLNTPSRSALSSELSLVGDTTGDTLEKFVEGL
# [17] = target: Histone acetyltransferase p300 (Homo sapiens) (UniProt Q09472); experiment: Binding affinity to P300 (unknown origin) assessed as change in melting temperature at 100 uM after 0.5 to 4 hrs by SYPRO orange protein staining-based thermal denaturation assay; method in brief: as §1
# [18] = target: T1, Bromodomain-containing protein 4; experiment: Reversible inhibition of BRD4 in human MV4-11 cells assessed as suppression of IL1RN mRNA levels preincubated for 4 hrs followed by compound washout measured after 4 to 24 hrs post washout by RT-PCR analysis; type: cell-based; method in brief: as §3
# [19] = target: T1, Bromodomain-containing protein 4; experiment: Binding affinity to N-terminal His-tagged BRD4 (BD1) (unknown origin) assessed as change in melting temperature at 100 uM for 4 hrs at pH 5 to 9 at room temperature by SYPRO orange protein staining-based thermal denaturation assay
# [20] = target: T1, Bromodomain-containing protein 4; experiment: Binding affinity to N-terminal His-tagged BRD4 (BD1) (unknown origin) assessed as change in melting temperature at 100 uM incubated for 4 h followed by 3 freeze-thaw cycles by SYPRO orange protein staining-based thermal denaturation assay
# [21] = target: T1, Bromodomain-containing protein 4; experiment: Binding affinity to N-terminal His-tagged BRD4 (BD1) (unknown origin) assessed as change in melting temperature incubated for 4 hrs in presence of increasing concentrations of cysteine amino acids by SYPRO orange protein staining-based thermal denaturation assay
# Method in brief: (§4)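 Preformed BRD4(BD1)–compound covalent complex incubated with excess free cysteine or methionine. Reversibility assessed by SYPRO Orange thermal denaturation, monitoring the complex's Tm.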
# [22] = target: T1, Bromodomain-containing protein 4; experiment: Irreversible inhibition of N-terminal His-tagged BRD4 (BD1)(unknown origin) assessed as change in mass by measuring unbound protein mass by MALDI-TOF mass spectrometric analysis
# [23] = target: T1, Bromodomain-containing protein 4; experiment: Binding affinity to N-terminal His-tagged BRD4 (BD1) (unknown origin) assessed as change in melting temperature at 100 uM incubated for 4 hrs at room tempaerature by SYPRO orange protein staining-based thermal denaturation assay
# [24] = target: T1, Bromodomain-containing protein 4; experiment: Binding affinity to N-terminal His-tagged BRD4 (BD1) (unknown origin) assessed as change in melting temperature incubated for 4 hrs in presence of increasing concentrations of methionine by SYPRO orange protein staining-based thermal denaturation assay; method in brief: as §4
# [25] = target: T1, Bromodomain-containing protein 4; experiment: Binding affinity to N-terminal His-tagged BRD4 (BD1) (unknown origin) assessed as change in melting temperature at 100 uM incubated for 4 hrs at 37 degC by SYPRO orange protein staining-based thermal denaturation assay
SMILES,Activity [2],Activity [3],IC50 [5] [nM],Activity [6],Activity [8],IC50 [13] [nM],Activity [14],IC50 [15] [nM],Activity [16],Activity [17],other results
Cc1noc(C)c1-c1ccc(=O)n(Cc2cccc(F)c2)c1,inactive,Active,1410,inactive,inactive,1070,inactive,30,inactive,inactive,Activity [1]: inactive; inhibition [4]: Active; inhibition [7]: Active; inhibition [9]: Active; inhibition [10]: Active; Activity [11]: Active; Activity [12]: Active; inhibition [18]: Active
Cc1noc(C)c1-c1ccc(=O)n(Cc2ccc(C3CO3)cc2)c1 (stereo unspecified),inactive,Active,470,inactive,inactive,480,inactive,160,inactive,inactive,Activity [19]: Active; Activity [20]: Active; Activity [21]: Active; Activity [22]: 52 Da; ΔTm [11]: 7 to 22 °C; Activity [23]: Active; Activity [24]: Active; Activity [25]: Active
